Data from PubChem BioAssay AID504383 (The Scripps Research Institute Molecular Screening Center, 2011).
Screen size: about 2,500 compounds; about 1,200 (48%) were called active.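 How the source made its calls: active means mean activation above the low control average plus 3 SD, as set in the primary screen (cut at about 12% in these data); inactive means the rest.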 So high a share suggests a set chosen from earlier hits. This is one part of the list.

molecular target: Troponin I, cardiac muscle (Homo sapiens) + Troponin T, cardiac muscle (Homo sapiens) + Troponin C, slow skeletal and cardiac muscles (Homo sapiens) (UniProt P19429+P45379+P63316); test: cardiac RTF calcium sensitivity activators, confirmation, biochemical, IANBD-TnC fluorescence, triplicate (AID 504383); details: IANBD-labeled cardiac RTF, Ca2+ sensitivity fluorescence; at 7.2 µM; hits give high values; scaled from EC20 to saturating calcium; tested at EC20 calcium, 0.472 mM;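 further: 0% = DMSO at 0.472 mM calcium and 100% = DMSO at 2.9 mM calcium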
In short: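 System: Labelled thin filament complex | Technique: Filament fluorescence intensity | Benchmarks: Low control EC20 calcium, high control EC100 calcium | Timing: 15 min at 25 °C | Compound dosing: One dose, 7.2 µM nominal | Probe or stimulus: Ca2+ 0.472 mM, EC20 level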

Row | SMILES | activation
1 | CN1CCc2c(sc3c2C(=O)NC(c2ccccn2)N3)C1 (stereo unspecified) | 1.45% (inactive)
2 | O=c1c(/C=N/Nc2ccccc2)c(Sc2nnnn2-c2ccccc2)nc2ccccn12 | 2.36% (inactive)
3 | N#CCCN(C(=O)c1ccco1)c1ccccc1 | 4250% (active)
4 | CCOC(=O)C1=C(C)NC(C)=C(C(=O)OCC)C1c1ccco1 | 8.22% (inactive)
5 | Cc1cc(N2CCCC2)ccc1/C=C1\NC(=S)N(C)C1=O | 11.3% (inactive)
6 | COc1cc(/C=C(/C#N)C(=O)NCCCc2ccccc2)ccc1OCC(=O)O | 11.5% (inactive)
7 | Cc1ccc(S(=O)(=O)/N=C2/NC(=O)/C(=C/c3cc([N+](=O)[O-])ccc3O)S2)cc1 | 4.75% (inactive)
8 | O=c1oc2ccccc2cc1-c1ccc(O)cc1O | 94.9% (active)
9 | CN(CC(=O)N1CCN(c2ncccn2)CC1)S(=O)(=O)c1ccc(Cl)cc1 | 4.61% (inactive)
10 | O=C(CN1C(=O)c2ccccc2C1=O)N1CCN=C1c1ccccc1 | 70.2% (active)
11 | CN1CCN(/N=C/c2ccc(OCc3ccccc3)cc2)CC1 | 309% (active)
12 | CC1(c2cccc(Br)c2)NC(=O)NC1=O (stereo unspecified) | 52.2% (active)
13 | O=C(O)c1ccccc1/C=N/NC(=S)NC1CCCCC1 | 5.68% (inactive)
14 | CCCOc1ccc(Cn2c(=O)oc3ccc(C)cc32)cc1OC | 23.1% (active)
15 | CC1CC(C)CN(CCOCCSc2ccccc2)C1 (stereo unspecified) | 76.1% (active)
16 | CCC1SC(=Nc2cccc(C)c2)NC1=O (stereo unspecified) | 143% (active)
17 | CCOC(=O)C1=C(C)N=c2s/c(=C/c3ccc(OCC(=O)O)c(OC)c3)c(=O)n2C1c1ccc(Cl)cc1 (stereo unspecified) | 16.8% (active)
18 | CC1CCN(c2ccc3c(c2)S(=O)(=O)c2cccc(C(=O)NCc4ccc(F)cc4)c2C3=O)CC1 | 1.28% (inactive)
19 | Cc1cc(=O)c2c([nH]1)c(C)cc1[nH]c(C)c(C)c12 | 9.89% (inactive)
20 | COc1ccc2nc3ccccc3nc2c1NC(=O)c1ccc(Cl)cc1Cl | 6.58% (inactive)
21 | Cc1ccc(C(C(=O)NC2CCCC2)N(C(=O)Cc2cccs2)c2cccc(C)c2C)o1 (stereo unspecified) | 7.72% (inactive)
22 | COc1cc([N+](=O)[O-])ccc1N/C=C/C(=O)c1cccs1 | 5.01% (inactive)
23 | CCSC1=N/C(=C\C=C2/Oc3ccccc3N2CC)C(=O)S1 | 31.9% (active)
24 | C[n+]1ccc(/C=C/c2c[nH]c3ccccc23)cc1 | 45.7% (active)

Row | SMILES | activation
25 | COc1ccc(NC(=O)CNS(=O)(=O)c2cccs2)cc1 | 7.87% (inactive)
26 | NC(N)=NCc1cccc(I)c1 | 7.58% (inactive)
27 | CN(Cc1ccccc1)C(=O)N1CCOCC1 | 12.1% (active)
28 | Clc1ccccc1/C=N/NC1=Nc2cccc3cccc1c23 | 5.59% (inactive)
29 | Cc1cccc(OCCNc2ccc(C(F)(F)F)cc2[N+](=O)[O-])c1 | 159% (active)
30 | CCOC(=O)Cn1c(=O)c(-c2cc(Br)ccc2N)nc2ccccc21 | 16.6% (active)
31 | CCCCCCN1C=CC(=C/C=C(\C#N)C(=O)OCC)C=C1 | 501% (active)
32 | CCOc1ccc2noc3c2c1C(=O)c1ccccc1-3 | 3.61% (inactive)
33 | CC(=O)N1CCN(S(=O)(=O)c2cccc(C(=O)NNC(=O)c3ccc(Br)cc3)c2)CC1 | 7.22% (inactive)
34 | CC(=O)N(c1ccccc1)C1SC(=O)N(c2ccccc2)C1=O (stereo unspecified) | 9.18% (inactive)
35 | COc1cccc(/C=N/Nc2nnc3c(n2)[nH]c2ccccc23)c1OC | 13.1% (active)
36 | N=c1oc2ccccc2cc1-c1nc(-c2ccccc2)cs1 | 4.19% (inactive)
37 | COC(=O)Cn1c(C)c(/C=C/c2cc[n+](C)cc2)c2ccccc21 | 12.8% (active)
38 | COc1cc(OC)c(C(=O)NC2CCCCCC2)cc1OC | -0.45% (inactive)
39 | CCOC(=O)N1CCN(C(=S)Nc2ccccc2C)CC1 | 32.7% (active)
40 | COc1ccc(CNC(=O)c2sc(=S)n(-c3ccccc3)c2N)cc1 | 64.8% (active)
41 | Cc1ccc(CNC(=O)CCS(=O)(=O)c2cc3c(cc2C)NC(=O)CO3)cc1 | 3.23% (inactive)
42 | S=C(Nc1ccc(Cl)cc1)N(CCCN1CCOCC1)Cc1ccco1 | 11.2% (inactive)
43 | CCn1c(=N)n(CC(O)c2ccccc2)c2ccccc21 (stereo unspecified) | 9.44% (inactive)
44 | Cc1ccc(C)c(S(=O)(=O)N2CCCC2CNC(=O)C(=O)NC2CC2)c1 (stereo unspecified) | 5.98% (inactive)
45 | Cc1cc(Cl)ccc1OCC(=O)NCCOc1nc(N2CCOCC2)nc(N2CCOCC2)n1 | 6.88% (inactive)
46 | CCN(C(=O)CN1CCCc2cc(C)ccc21)c1c(N)n(Cc2ccccc2)c(=O)[nH]c1=O | 6.97% (inactive)
47 | CCN1CCN(Cc2c(O)ccc3c2O/C(=C\C=C\c2ccccc2OC)C3=O)CC1 | 8.36% (inactive)
48 | O=C(C1=NN[C@@H]2C(=O)N(c3ccccc3C(F)(F)F)C(=O)[C@H]12)c1ccc2ccccc2n1 | 60.7% (active)

Row | SMILES | activation
49 | COc1cc(N2CCCC2)c(OC)cc1/C=C1/NC(=S)NC1=O | 113% (active)
50 | CCOc1c2ccc(C(=O)NCc3ccc(C)cc3)cc2nn1CCOC | 0.03% (inactive)
51 | COc1ccc(C(=O)c2ccsc2N)cc1 | 22% (active)
52 | NS(=O)(=O)c1ccc(N2N=C(c3ccccc3)CC2c2ccccc2)cc1 (stereo unspecified) | 31% (active)
53 | O=C(O)C(c1ccccc1)N1C(=O)/C(=C\c2ccc(-c3ccc(Br)cc3)o2)SC1=S (stereo unspecified) | 186% (active)
54 | COc1ccc(-c2nnc(-c3cccnc3)o2)cc1 | 48.2% (active)
55 | COC1=C/C(=C/c2c(N)n3c(nc2=O)sc2cc(S(C)(=O)=O)ccc23)C=CC1=O | 10.2% (inactive)
56 | Cc1ccc(NC(=O)C(C)Sc2nnc(C)n2C2CC2)cc1S(=O)(=O)N1CCOCC1 (stereo unspecified) | 7.55% (inactive)
57 | O=C(CN1CCN(c2ccccc2F)CC1)NCc1ccc(Cl)cc1 | 13% (active)
58 | CCOC(=O)c1c(C(C)(C)C)oc2ccc(OCC#N)cc12 | 8.86% (inactive)
59 | O=[n+]1c2c(n([O-])c3cc(F)c(N4CCCC4)cc31)CCC2 | 92% (active)
60 | CCN(CC(=O)Nc1ccccc1C(=O)NC1CC1)Cc1cccs1 | 89.2% (active)
61 | N#Cc1ccccc1OCC(=O)OCC(=O)c1ccc2c(c1)NC(=O)CO2 | 21.9% (active)
62 | CN(C)S(=O)(=O)c1ccc2c(c1)/C(=C/c1cc3c([nH]1)CCCC3)C(=O)N2 | 18.2% (active)
63 | CCCS(=O)(=O)N1CCC(C(=O)NCCCN2CCC(Cc3ccccc3)CC2)CC1 | 6.98% (inactive)
64 | N#C/C(=C\c1ccc(N2CCOCC2)o1)c1nc2ccccc2[nH]1 | 29.6% (active)
65 | Cc1ccc(/C=C2\Oc3c(ccc(O)c3CN3CCN(CCO)CC3)C2=O)cc1 | 34.7% (active)
66 | Cc1nc2oc(C(=O)c3ccccc3)c(N)c2c2c1COC(C)(C)C2 | 744% (active)
67 | CC(=O)Nc1ccc2cc3ccc(NC(C)=O)cc3nc2c1 | 43% (active)
68 | CCN1CCN(c2c(/C=C3\SC(=S)N(Cc4ccco4)C3=O)c(C)c(C#N)c(=O)n2C)CC1 | 4.2% (inactive)
69 | Cc1cc(C)c2c(SC(C)C)nc(N)nc2n1 | 18.3% (active)
70 | COc1ccc(C2C(C(=O)c3cccs3)=C(O)C(=O)N2c2nnc(C)s2)cc1OC (stereo unspecified) | 7.86% (inactive)
71 | Cc1c(Cl)c([N+](=O)[O-])nn1CC(=O)N1CCN(C23CC4CC(CC(C4)C2)C3)CC1 | 12% (active)
72 | CCCNC(=O)c1ccc(N2CCC3(CC2)CC(c2cccc(Br)c2)=NO3)c(NC(=O)c2cccc(C)c2)c1 | 9.93% (inactive)

Row | SMILES | activation
73 | Cc1nnc(NC(=O)CS(=O)(=O)Cc2ccccc2)s1 | 5.16% (inactive)
74 | CC(=O)Nc1ccc2nc3c(=O)n(C)c(=O)n(C)c3nc2c1 | 18.8% (active)
75 | CCOC(=O)c1c(-c2ccccc2Cl)csc1NC(=O)c1cc(S(=O)(=O)N2CCOCC2)ccc1C | 12.7% (active)
76 | CC(C)CC[n+]1ccccc1/C=C/c1ccc(N(C)C)cc1 | 7% (inactive)
77 | CC1CC1c1ccc(/C=C(\C#N)C(=O)Nc2ccc(Cl)cc2Cl)o1 (stereo unspecified) | 19.9% (active)
78 | CC(=O)Nc1sc(/C(C#N)=C/c2ccc(Cl)c(Cl)c2)nc1-c1ccc(C)cc1 | -3.28% (inactive)
79 | CS(=O)(=O)N(CC(=O)O)Cc1cccc(CN(CC(=O)O)S(C)(=O)=O)c1 | 9.58% (inactive)
80 | C=CCOc1ccc(C2C(C(=O)c3cccs3)=C(O)C(=O)N2c2nnc(C)s2)cc1 (stereo unspecified) | 15.5% (active)
81 | Cc1ccc[n+](-c2nc([O-])sc2C=O)c1 | 64.2% (active)
82 | COc1cccc(/C=N/c2nc3ccccc3[nH]2)c1O | 6.09% (inactive)
83 | Cc1nc(-c2ccc(C#N)cc2)cs1 | 8.7% (inactive)
84 | COc1ccc(C2C(C(=O)c3ccccc3)N3c4ccccc4C=CC3C2[N+](=O)[O-])cc1 (stereo unspecified) | 47.8% (active)
85 | C[C@H](CO)N1C[C@H](C)[C@@H](CN(C)C(=O)Nc2ccccc2)Oc2ccc(NC(=O)Nc3ccc4c(c3)OCO4)cc2C1=O | 9.67% (inactive)
86 | Nc1c(C(=O)Nc2ccccc2F)sc2nc(Cc3ccccc3)cc(C(F)(F)F)c12 | 7.05% (inactive)
87 | O=C(NCCNC(=O)c1cccs1)c1ccco1 | 40.3% (active)
88 | COc1ccc(/C=C2/SC(c3ccc(C)cc3)=NC2=O)cc1OC | 34.6% (active)
89 | N#C/C(=C/c1ccc(N2CCCCC2)o1)C(=O)NCCc1c[nH]c2ccccc12 | 40.9% (active)
90 | CN(/N=C/c1ccc(-c2ccc([N+](=O)[O-])cc2)o1)c1ccccc1 | 30.8% (active)
91 | CN(C)c1ccc(/C=C2\SC(=O)N(CCc3nnc(N)s3)C2=O)cc1 | 5.55% (inactive)
92 | O=C(C1=NN(c2ccccc2)C2C(=O)N(c3cccc(Cl)c3)C(=O)C12)c1ccccc1 (stereo unspecified) | 35.7% (active)
93 | c1ccc(-c2nc(-c3ccco3)n3ccccc23)cc1 | 1.15% (inactive)
94 | CSc1nnnn1-c1c(C)cc(C)cc1C | 3.29% (inactive)
95 | CC1=Nc2ccccc2/C1=C\c1nc(-c2ccc(C(F)(F)F)cc2)oc1O | 7.9% (inactive)
96 | Cc1ccc(NC(=O)/C(C#N)=C/c2ccc(C)s2)c(C)c1 | -3.42% (inactive)
